inhibition, inhibition of growth and mortality data for 3 compounds are collected here from ChEMBL document CHEMBL3046679, “Design, synthesis, and biological activities of arylmethylamine substituted chlorotriazine and methylthiotriazine compounds” (J Agric Food Chem, 2011).

SMILES strings stand for the structures. Active and inactive are the calls of the source. No cut-off for these calls is given here.

For the first experiment, the system named is Phytophthora infestans. The experiment is described as follows: Fungicidal activity against Phytophthora infestans assessed as inhibition of mycelia growth at 200 ppm. Type of experiment: functional, organism-based.
Details: not given
As to `CCNc1nc(Cl)nc(NC(C)C)n1` [ATRAZINE], the inhibition result was “inactive”.
With `CCNc1nc(NC(C)C)nc(SC)n1` [AMETRYNE], the inhibition entry was “inactive”.
Turning to `CC(C)Nc1nc(Cl)nc(NCc2cc(-c3ccccc3)no2)n1`, the inhibition result is “inactive”.

The test system of a further experiment is Zymoseptoria tritici. Put plainly: Fungicidal activity against Zymoseptoria tritici assessed as inhibition of mycelia growth at 100 ppm. Type of experiment: functional, organism-based.
Details: not given
As to `CCNc1nc(NC(C)C)nc(SC)n1` [AMETRYNE], the inhibition result is “inactive”.

The next experiment deals with Botrytis cinerea. The experiment is described as follows: Fungicidal activity against Botryotinia fuckeliana assessed as inhibition of mycelia growth at 2 ppm.
Details: not given
Type of experiment: functional, organism-based. Summed up: (§1)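 Mycelial growth test in 96-well plates: compound incorporated into artificial growth medium at 2 ppm, two replicates per rate. Each well scored 99 for complete, 55 for partial or 0 for no inhibition. Values are the mean across replicates; azoxystrobin and prochloraz used as positive controls.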
As for `CCNc1nc(Cl)nc(NC(C)C)n1` [ATRAZINE], the inhibition entry was “inactive”.

In a further experiment the test system is Fusarium graminearum. The experiment is described as follows: Fungicidal activity against Fusarium graminearum assessed as inhibition of mycelia growth at 2 ppm.
Details: not given
The class given is functional, organism-based. Put shortly: as §1
Regarding `CCNc1nc(Cl)nc(NC(C)C)n1` [ATRAZINE], the inhibition result was “inactive”.
On the same count and under the same terms, then `CCNc1nc(NC(C)C)nc(SC)n1` [AMETRYNE], with “inactive”.
As to `CC(C)Nc1nc(Cl)nc(NCc2cc(-c3ccccc3)no2)n1`, the inhibition result is “inactive”.

A further experiment deals with Alternaria solani. The experiment is described as follows: Fungicidal activity against Alternaria solani assessed as inhibition of mycelia growth at 2 ppm. The class given is functional, organism-based.
Details: not given
Put shortly:
as §1
As to `CCNc1nc(Cl)nc(NC(C)C)n1` [ATRAZINE], the inhibition entry is “inactive”.
Same read-out and setting: in the case of `CCNc1nc(NC(C)C)nc(SC)n1` [AMETRYNE] it was “inactive”.
The same measure, in the same setting: in the case of `CC(C)Nc1nc(Cl)nc(NCc2cc(-c3ccccc3)no2)n1` it was “inactive”.

The subject of a further experiment is Pythium dissimile. Put plainly: Fungicidal activity against Pythium dissimile assessed as inhibition of mycelia growth at 2 ppm. Type of experiment: functional, organism-based.
Details: not given
Put shortly: as §1
`CCNc1nc(Cl)nc(NC(C)C)n1` [ATRAZINE]: the inhibition entry was “inactive”.
Same read-out and setting: then `CCNc1nc(NC(C)C)nc(SC)n1` [AMETRYNE], with “inactive”; and `CC(C)Nc1nc(Cl)nc(NCc2cc(-c3ccccc3)no2)n1`, with “inactive”.

The next experiment has as its system Digitaria sanguinalis. The experiment is described as follows: Herbicidal activity against Digitaria sanguinalis (hairy crabgrass) assessed as growth inhibition at 1 kg/ha preemergence treatment by glasshouse test. Type of experiment: functional. To be noted: pre-emergence, read-out: GI. Summed up:
(§2)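 Glasshouse screen with pre- or postemergence application at 1.0 kg/ha. Result given as percent inhibition of plant growth; norflurazon and glyphosate used as controls.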
As to `CCNc1nc(Cl)nc(NC(C)C)n1` [ATRAZINE], the inhibition of growth at 1000 g/ha amounted to 0%.
`CCNc1nc(NC(C)C)nc(SC)n1` [AMETRYNE]: the inhibition of growth at 1000 g/ha is 90%.

The test system of another experiment is Stellaria media. The experiment is described as follows: Herbicidal activity against Stellaria media assessed as growth inhibition at 1 kg/ha preemergence treatment by glasshouse test. The class given is functional. The note with it: pre-emergence, read-out: GI. Put shortly:
as §2
For `CCNc1nc(Cl)nc(NC(C)C)n1` [ATRAZINE], the inhibition of growth at 1000 g/ha stood at 90%.
Turning to `CCNc1nc(NC(C)C)nc(SC)n1` [AMETRYNE], the inhibition of growth at 1000 g/ha turned out to be 90%.

In another experiment the test system is Lolium perenne. Put plainly: Herbicidal activity against Lolium perenne (perennial ryegrass) assessed as growth inhibition at 1 kg/ha preemergence treatment by glasshouse test. The class given is functional. To be noted: pre-emergence, read-out: GI. Put shortly:
as §2
Take `CCNc1nc(Cl)nc(NC(C)C)n1` [ATRAZINE]: the inhibition of growth at 1000 g/ha was determined as 80%.
The same measure, in the same setting: in the case of `CCNc1nc(NC(C)C)nc(SC)n1` [AMETRYNE] it was 90%.

Another experiment relates to Amaranthus retroflexus. Put plainly: Herbicidal activity against Amaranthus retroflexus assessed as growth inhibition at 1 kg/ha preemergence treatment by glasshouse test. The class given is functional. To be noted: pre-emergence, read-out: GI. Summed up: as §2
In the case of `CCNc1nc(Cl)nc(NC(C)C)n1` [ATRAZINE], the inhibition of growth at 1000 g/ha stood at 100%.
The same measure, in the same setting: then `CCNc1nc(NC(C)C)nc(SC)n1` [AMETRYNE], with 100%.

The subject of another experiment is Digitaria sanguinalis. The experiment is described as follows: Herbicidal activity against Digitaria sanguinalis (hairy crabgrass) assessed as growth inhibition at 1 kg/ha postemergence treatment by glasshouse test. The class given is functional. The note with it: post-emergence, read-out: GI. Put shortly: as §2
With `CCNc1nc(Cl)nc(NC(C)C)n1` [ATRAZINE], the inhibition of growth at 1000 g/ha worked out at 70%.
For the compound `CCNc1nc(NC(C)C)nc(SC)n1` [AMETRYNE], the inhibition of growth at 1000 g/ha came to 100%.

In the next experiment the test system is Stellaria media. The experiment is described as follows: Herbicidal activity against Stellaria media assessed as growth inhibition at 1 kg/ha postemergence treatment by glasshouse test. Type of experiment: functional. The note with it: post-emergence, read-out: GI. Put shortly:
as §2
As for `CCNc1nc(Cl)nc(NC(C)C)n1` [ATRAZINE], the inhibition of growth at 1000 g/ha stood at 100%.
The same measure, in the same setting: then `CCNc1nc(NC(C)C)nc(SC)n1` [AMETRYNE], with 100%.

For a further experiment, the system named is Lolium perenne. Put plainly: Herbicidal activity against Lolium perenne (perennial ryegrass) assessed as growth inhibition at 1 kg/ha postemergence treatment by glasshouse test. The class given is functional. To be noted: post-emergence, read-out: GI. Put shortly: as §2
Regarding `CCNc1nc(Cl)nc(NC(C)C)n1` [ATRAZINE], the inhibition of growth at 1000 g/ha turned out to be 100%.
Take `CCNc1nc(NC(C)C)nc(SC)n1` [AMETRYNE]: the inhibition of growth at 1000 g/ha stood at 100%.

The next experiment has as its system Amaranthus retroflexus. The experiment is described as follows: Herbicidal activity against Amaranthus retroflexus assessed as growth inhibition at 1 kg/ha postemergence treatment by glasshouse test. To be noted: post-emergence, read-out: GI. The class given is functional. Put shortly: as §2
With `CCNc1nc(Cl)nc(NC(C)C)n1` [ATRAZINE], the inhibition of growth at 1000 g/ha is 100%.
Turning to `CCNc1nc(NC(C)C)nc(SC)n1` [AMETRYNE], the inhibition of growth at 1000 g/ha came to 100%.

The test system of another experiment is Poa annua. Put plainly: Herbicidal activity against Poa annua assessed as growth inhibition at 32 ppm by 96-well plate test. To be noted: read-out: GI. The class given is functional. Summed up: (§3)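 96-well plate herbicide screen: Arabidopsis thaliana at 10 ppm and Poa annua at 32 ppm, two replicates. Plates incubated seven days in a controlled-environment cabinet. Each replicate scored 0 (no visible effect) or 99 (herbicidal effect); values are the mean of the two. Atrazine used as reference.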
On to `CCNc1nc(Cl)nc(NC(C)C)n1` [ATRAZINE], for which the inhibition of growth at 32 ppm was 0%.
On the same count and under the same terms, then `CCNc1nc(NC(C)C)nc(SC)n1` [AMETRYNE], with 0%.

The next experiment has as its system Arabidopsis thaliana. The experiment is described as follows: Herbicidal activity against Arabidopsis thaliana assessed as growth inhibition at 10 ppm by 96-well plate test. Type of experiment: functional. The note with it: read-out: GI. Put shortly:
as §3
Consider `CCNc1nc(Cl)nc(NC(C)C)n1` [ATRAZINE], for which the inhibition of growth at 10 ppm amounted to 99%.
For the compound `CCNc1nc(NC(C)C)nc(SC)n1` [AMETRYNE], the inhibition of growth at 10 ppm stood at 99%.

In a further experiment the test system is Echinochloa crus-galli. The experiment is described as follows: Herbicidal activity against Echinochloa crus-galli (barnyard grass) at 1.5 kg/ha postemergence treatment measured after 10 days by glasshouse test. The class given is functional. To be noted: post-emergence, 240 h. Put shortly: (§4)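 Glasshouse pre/postemergence test, each treatment in triplicate. Above-ground fresh weight measured 10 days after treatment. Result expressed as percent inhibition versus control, from 0 (no control) to 100 (complete control); glyphosate used as positive control.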
On to `CCNc1nc(Cl)nc(NC(C)C)n1` [ATRAZINE], for which the inhibition at 1500 g/ha came to 100%.
The same measure, in the same setting: in the case of `CCNc1nc(NC(C)C)nc(SC)n1` [AMETRYNE] it was 100%.
Still for that read-out and setting: then `CC(C)Nc1nc(Cl)nc(NCc2cc(-c3ccccc3)no2)n1`, with 17.7%.

In the next experiment the test system is Brassica napus. Put plainly: Herbicidal activity against Brassica napus (oilseed rape) at 1.5 kg/ha postemergence treatment measured after 10 days by glasshouse test. Type of experiment: functional. To be noted: post-emergence, 240 h. Put shortly: as §4
Compound `CCNc1nc(Cl)nc(NC(C)C)n1` [ATRAZINE] gave an inhibition at 1500 g/ha of 100%.
Still for that read-out and setting: then `CCNc1nc(NC(C)C)nc(SC)n1` [AMETRYNE], with 100%; and `CC(C)Nc1nc(Cl)nc(NCc2cc(-c3ccccc3)no2)n1`, with 42.4%.

Another experiment concerns Echinochloa crus-galli. Put plainly: Herbicidal activity against Echinochloa crus-galli (barnyard grass) at 1.5 kg/ha preemergence treatment measured after 10 days by glasshouse test. Type of experiment: functional. The note with it: pre-emergence, 240 h. Put shortly:
as §4
As for `CCNc1nc(Cl)nc(NC(C)C)n1` [ATRAZINE], the inhibition at 1500 g/ha stood at 100%.
Still for that read-out and setting: then `CCNc1nc(NC(C)C)nc(SC)n1` [AMETRYNE], with 100%; and `CC(C)Nc1nc(Cl)nc(NCc2cc(-c3ccccc3)no2)n1`, with 4.3%.

The subject of a further experiment is Brassica napus. The experiment is described as follows: Herbicidal activity against Brassica napus (oilseed rape) at 1.5 kg/ha preemergence treatment measured after 10 days by glasshouse test. Type of experiment: functional. The note with it: pre-emergence, 240 h. Summed up:
as §4
In turn, `CCNc1nc(Cl)nc(NC(C)C)n1` [ATRAZINE] returned an inhibition at 1500 g/ha of 100%.
The compound `CCNc1nc(NC(C)C)nc(SC)n1` [AMETRYNE] yielded an inhibition at 1500 g/ha of 100%.
Compound `CC(C)Nc1nc(Cl)nc(NCc2cc(-c3ccccc3)no2)n1` registered an inhibition at 1500 g/ha of 20.1%.

The next experiment has as its system Heliothis virescens. The experiment is described as follows: Insecticidal activity against Lepidoptera Heliothis virescens (tobacco budworm) assessed as mortality at 1000 ppm by leaf-disk assay. Type of experiment: functional, organism-based.
Details: not given
Put shortly: (§5)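 Leaf-disk assay at 1000 ppm, three replicates. Plates kept 5–9 days in controlled-environment cabinets. Mortality judged against untreated wells: 99 for significant mortality, 0 otherwise. Values are the mean of three; thiamethoxam and indoxacarb used as positive controls.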
In the case of `CCNc1nc(Cl)nc(NC(C)C)n1` [ATRAZINE], the mortality result is “inactive”.
The same measure, in the same setting: in the case of `CCNc1nc(NC(C)C)nc(SC)n1` [AMETRYNE] it was “inactive”; in that of `CC(C)Nc1nc(Cl)nc(NCc2cc(-c3ccccc3)no2)n1`, “Active”.

The next experiment has as its system Aphididae. Put plainly: Insecticidal activity against Aphididae (aphids) assessed as mortality at 1000 ppm by leaf-disk assay. Type of experiment: functional, organism-based.
Details: not given
Summed up: as §5
For `CCNc1nc(NC(C)C)nc(SC)n1` [AMETRYNE], the mortality entry was “inactive”.
On to `CC(C)Nc1nc(Cl)nc(NCc2cc(-c3ccccc3)no2)n1`, for which the mortality result is “inactive”.
